One data set addresses T1, Renin (Macaca fascicularis, UniProt Q6DLS0).
T1 sequence (Q6DLS0 whole entry): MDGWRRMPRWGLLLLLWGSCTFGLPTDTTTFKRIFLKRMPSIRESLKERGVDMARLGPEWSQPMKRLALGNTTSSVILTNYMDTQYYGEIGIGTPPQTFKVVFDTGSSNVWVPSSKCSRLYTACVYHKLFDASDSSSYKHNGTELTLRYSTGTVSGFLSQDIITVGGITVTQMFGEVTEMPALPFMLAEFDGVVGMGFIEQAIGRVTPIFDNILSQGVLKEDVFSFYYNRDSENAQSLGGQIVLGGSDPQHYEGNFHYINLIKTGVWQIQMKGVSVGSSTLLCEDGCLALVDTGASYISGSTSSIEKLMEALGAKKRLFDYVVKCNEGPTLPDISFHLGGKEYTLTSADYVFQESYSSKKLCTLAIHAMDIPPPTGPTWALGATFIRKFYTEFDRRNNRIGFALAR
The data set is described as follows: Inhibition of renin in cynomolgus monkey plasma after 1 hr by RIA. The procedure, abridged: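 Pooled mixed-gender EDTA cynomolgus monkey plasma with pH adjusting solution and Inhibitor A, compound in 1% DMSO final, incubated 1 h at 37 °C. Angiotensin I by competitive RIA; uninhibited and 4 °C controls define % inhibition; IC50 from four-parameter fit; ratio is compound IC50 over aliskiren IC50 in same plasma batch; ≥2 replicates.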

In data set [1] the test system is Cynomolgus monkey. The data set is described as follows: Inhibition of renin in furosemide pretreated cynomolgus monkey assessed as reduction in mean arterial blood pressure at 1 to 10 mg/kg, po up to 24 hrs. Format: functional, organism-based. As to conditions: Macaca fascicularis. The procedure, abridged: (§1)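 Conscious freely moving telemetered cynomolgus monkeys (n = 6), furosemide 5 mg/kg/day im for 3 days before dosing; fasted from morning, fed ≥8 h post-dose. Oral 1, 3, 10 mg/kg or 1% methylcellulose, crossover design; arterial pressure recorded from −3 to 24 h; hourly mean MAP; mean ± SEM.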

For data set [2], the system named is Cynomolgus monkey. The data set is described as follows: Inhibition of renin in po dosed furosemide pretreated cynomolgus monkey assessed as reduction in mean arterial blood pressure. Particulars: Macaca fascicularis. Format: functional, organism-based. The procedure, abridged: as §1
Data set [3] relates to Cynomolgus monkey. In words: Inhibition of renin in po dosed furosemide pretreated cynomolgus monkey plasma after 1 to 24 hrs. It is filed as functional, organism-based. Particulars: Macaca fascicularis. In outline: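 Cynomolgus monkeys pretreated with furosemide given single oral dose 1, 3 or 10 mg/kg or vehicle 1% methylcellulose. Venous blood into EDTA-2Na tubes at 1, 2, 4, 8, 24 h, chilled, centrifuged cold, plasma frozen; plasma renin activity by radioimmunoassay.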

The nature of data set [4]: Plasma concentration cynomolgus monkey at 1000 mg/kg, po after 4 hrs. More on the design: dose 1000 mg/kg, route oral. Format: ADME, organism-based, Macaca fascicularis.
The nature of data set [5]: Plasma concentration in beagle dog at 0.5 mg/kg/min, iv after 30 mins. Format: ADME, organism-based, Canis lupus familiaris. More on the design: route intravenous. In outline:
(§2)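 Anesthetized dogs; after ECG parameters stabilized, compound infused iv continuously at 0.5 mg/kg/min for 1 h. ECG changes at 30 min as % change from baseline; 2 mL blood drawn from left femoral artery for plasma drug concentration.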

The test system of data set [6] is Canis familiaris. The data set is described as follows: Cardiotoxicity in anesthetized beagle dog assessed as change in QTc interval at 0.5 mg/kg/min, iv after 30 mins relative to baseline. Format: toxicity, organism-based, Canis lupus familiaris. Details: route intravenous. As to conditions: in vivo, 0.5 h. The procedure, abridged: as §2
Data set [7] concerns Canis familiaris. The data set is described as follows: Cardiotoxicity in anesthetized beagle dog assessed as change in QRS width at 0.5 mg/kg/min, iv after 30 mins relative to baseline. It is filed as toxicity, organism-based, Canis lupus familiaris. Details: route intravenous. As to conditions: in vivo, 0.5 h. The procedure, abridged: as §2
The test system of data set [8] is Canis familiaris. In words: Cardiotoxicity in anesthetized beagle dog assessed as change in […] at 0.5 mg/kg/min, iv after 30 mins relative to baseline. It is filed as toxicity, organism-based, Canis lupus familiaris. As to conditions: in vivo, 0.5 h. Details: route intravenous. In outline: as §2
In data set [9] the test system is Canis familiaris. In words: Cardiotoxicity in anesthetized beagle dog assessed as change in heart rate at 0.5 mg/kg/min, iv after 30 mins relative to baseline. Format: toxicity, organism-based, Canis lupus familiaris. Details: route intravenous. Particulars: in vivo, 0.5 h. The procedure, abridged: as §2
The test system of data set [10] is Oryctolagus cuniculus. The data set is described as follows: Cardiotoxicity in anesthetized New Zealand White rabbit assessed as change in QRS width at 1 mg/kg/min, iv after 10 mins relative to baseline. Format: toxicity, organism-based. Details: route intravenous. As to conditions: in vivo. The procedure, abridged: (§3)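 Female NZW rabbits anesthetized with ketamine 35 mg/kg ip plus xylazine 5 mg/kg ip, tracheotomized, ventilated with room air. ECG and systemic pressure monitored; HR, PR, QRS, QT, QTc quantified. After stabilization, continuous iv infusion 1 mg/kg/min for 1 h; values at 10 min as % change from baseline.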

The test system of data set [11] is Oryctolagus cuniculus. The data set is described as follows: Cardiotoxicity in anesthetized New Zealand White rabbit assessed as change in […] at 1 mg/kg/min, iv after 10 mins relative to baseline. Format: toxicity, organism-based. More on the design: route intravenous. Particulars: in vivo. The procedure, abridged:
as §3

The subject of data set [12] is Oryctolagus cuniculus. The data set is described as follows: Cardiotoxicity in anesthetized New Zealand White rabbit assessed as change in heart rate at 1 mg/kg/min, iv after 10 mins relative to baseline. Format: toxicity, organism-based. More on the design: route intravenous. As to conditions: in vivo. The procedure, abridged: as §3
The species entered for data set [13] is Oryctolagus cuniculus. In words: Cardiotoxicity in New Zealand White rabbit heart assessed as change in QTc interval at 100 uM after 20 mins relative to baseline. Format: toxicity. As to conditions: ex_vivo. The procedure, abridged: (§4)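 Isolated Langendorff-perfused hearts from female NZW rabbits anesthetized with thiopental 30 mg/kg iv; heart excised into chilled Krebs-Henseleit solution. After parameters stabilized, compound perfused at 10, 30 and 100 µM for 20 min; ECG changes expressed as % change from baseline.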

Data set [14] has as its system Heart. In words: Cardiotoxicity in New Zealand White rabbit heart assessed as change in QRS width at 100 uM after 20 mins relative to baseline. It is filed as toxicity, tissue-based, Oryctolagus cuniculus. The procedure, abridged: as §4
The test system of data set [15] is Heart. The data set is described as follows: Cardiotoxicity in New Zealand White rabbit heart assessed as change in […] at 100 uM after 20 mins relative to baseline. Format: toxicity, tissue-based, Oryctolagus cuniculus. The procedure, abridged: as §4
Data set [16] deals with Heart. In words: Cardiotoxicity in New Zealand White rabbit heart assessed as change in heart rate at 100 uM after 20 mins relative to baseline. It is filed as toxicity, tissue-based, Oryctolagus cuniculus. The procedure, abridged:
as §4

The target of the next data set is CYP3A4 (Homo sapiens, UniProt P08684). In words: Inhibition of CYP3A4 in human liver microsomes assessed as residual activity at 100 uM by LC/MS analysis. It is filed as ADME, Microsome. As to conditions: read-out: Activity. In general terms: Liver microsomes are vesicles of endoplasmic reticulum, rich in cytochrome P450 enzymes.
CYP3A4, sequence (P08684 whole entry): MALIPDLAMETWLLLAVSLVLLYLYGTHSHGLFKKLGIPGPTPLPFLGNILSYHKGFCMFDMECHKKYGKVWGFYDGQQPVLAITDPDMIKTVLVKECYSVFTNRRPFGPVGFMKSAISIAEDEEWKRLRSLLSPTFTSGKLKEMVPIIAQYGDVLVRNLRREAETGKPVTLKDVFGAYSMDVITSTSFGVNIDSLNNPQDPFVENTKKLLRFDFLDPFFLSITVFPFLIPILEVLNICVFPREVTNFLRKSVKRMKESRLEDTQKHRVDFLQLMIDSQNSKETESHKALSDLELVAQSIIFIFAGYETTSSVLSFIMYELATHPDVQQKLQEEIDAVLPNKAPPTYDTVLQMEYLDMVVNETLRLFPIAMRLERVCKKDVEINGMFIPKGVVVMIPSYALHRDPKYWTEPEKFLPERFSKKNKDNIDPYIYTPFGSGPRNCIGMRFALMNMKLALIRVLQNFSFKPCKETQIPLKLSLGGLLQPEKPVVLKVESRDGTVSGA
Data set [17] concerns the target Sodium channel protein type 5 subunit alpha (Homo sapiens, UniProt Q14524). In words: Inhibition of human voltage-gated Na channel 1.5 expressed in HEK293 cells at 100 uM after 2 mins by patch clamp technique. Format: cell-based. Particulars: hek293, 2 min. The procedure, abridged: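 HEK293 cells stably expressing hNav1.5; automated patch clamp. 20 ms pulses to −10 mV from −120 mV holding at 1 Hz continuously; peak sodium current measured; compound incubated 2 min.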

Another data set has as its system Rattus norvegicus. In words: Cardiotoxicity in Sprague-Dawley rat electrophysiology model assessed as QRS complex abnormalities at 10 mg/kg, iv by ECG analysis. Particulars: in vivo. It is filed as toxicity, organism-based. Details: dose 10 mg/kg, route intravenous. In outline: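 Male Sprague-Dawley rats anesthetized with inactin 100 mg/kg ip; surface lead II ECG recorded continuously. Compounds given as iv bolus via right jugular vein catheter after stabilization; QRS complex abnormality scored as no, moderate or severe change; n = 2 at 10 mg/kg.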

In data set [18] the target is T2, Renin (Macaca fascicularis) (UniProt Q6DLS0).
T2 sequence (whole entry): T1 sequence (Q6DLS0 whole entry)
The data set is described as follows: Ratio of compound IC50 to aliskiren IC50 for renin in cynomolgus monkey plasma.

Data set [19] relates to Cynomolgus monkey. In words: Cardiotoxicity in cynomolgus monkey assessed as change in pulse rate at 1000 mg/kg, po after 4 hrs relative to baseline. Particulars: in vivo.
Data set [20] concerns Cynomolgus monkey. The data set is described as follows: Cardiotoxicity in conscious cynomolgus monkey assessed as change in QRS width at 1000 mg/kg, po after 4 hrs relative to baseline. As to conditions: in vivo.
The subject of data set [21] is Cynomolgus monkey. The data set is described as follows: Cardiotoxicity in conscious cynomolgus monkey assessed as change in QTc interval at 1000 mg/kg, po after 4 hrs relative to baseline. As to conditions: in vivo.

pIC50: −log10 of the molar value. The source made the active and inactive calls. The calls are words filed in the database; no cut-off is given here.

Sodium channel protein type 5 subunit alpha, sequence (Q14524 whole entry): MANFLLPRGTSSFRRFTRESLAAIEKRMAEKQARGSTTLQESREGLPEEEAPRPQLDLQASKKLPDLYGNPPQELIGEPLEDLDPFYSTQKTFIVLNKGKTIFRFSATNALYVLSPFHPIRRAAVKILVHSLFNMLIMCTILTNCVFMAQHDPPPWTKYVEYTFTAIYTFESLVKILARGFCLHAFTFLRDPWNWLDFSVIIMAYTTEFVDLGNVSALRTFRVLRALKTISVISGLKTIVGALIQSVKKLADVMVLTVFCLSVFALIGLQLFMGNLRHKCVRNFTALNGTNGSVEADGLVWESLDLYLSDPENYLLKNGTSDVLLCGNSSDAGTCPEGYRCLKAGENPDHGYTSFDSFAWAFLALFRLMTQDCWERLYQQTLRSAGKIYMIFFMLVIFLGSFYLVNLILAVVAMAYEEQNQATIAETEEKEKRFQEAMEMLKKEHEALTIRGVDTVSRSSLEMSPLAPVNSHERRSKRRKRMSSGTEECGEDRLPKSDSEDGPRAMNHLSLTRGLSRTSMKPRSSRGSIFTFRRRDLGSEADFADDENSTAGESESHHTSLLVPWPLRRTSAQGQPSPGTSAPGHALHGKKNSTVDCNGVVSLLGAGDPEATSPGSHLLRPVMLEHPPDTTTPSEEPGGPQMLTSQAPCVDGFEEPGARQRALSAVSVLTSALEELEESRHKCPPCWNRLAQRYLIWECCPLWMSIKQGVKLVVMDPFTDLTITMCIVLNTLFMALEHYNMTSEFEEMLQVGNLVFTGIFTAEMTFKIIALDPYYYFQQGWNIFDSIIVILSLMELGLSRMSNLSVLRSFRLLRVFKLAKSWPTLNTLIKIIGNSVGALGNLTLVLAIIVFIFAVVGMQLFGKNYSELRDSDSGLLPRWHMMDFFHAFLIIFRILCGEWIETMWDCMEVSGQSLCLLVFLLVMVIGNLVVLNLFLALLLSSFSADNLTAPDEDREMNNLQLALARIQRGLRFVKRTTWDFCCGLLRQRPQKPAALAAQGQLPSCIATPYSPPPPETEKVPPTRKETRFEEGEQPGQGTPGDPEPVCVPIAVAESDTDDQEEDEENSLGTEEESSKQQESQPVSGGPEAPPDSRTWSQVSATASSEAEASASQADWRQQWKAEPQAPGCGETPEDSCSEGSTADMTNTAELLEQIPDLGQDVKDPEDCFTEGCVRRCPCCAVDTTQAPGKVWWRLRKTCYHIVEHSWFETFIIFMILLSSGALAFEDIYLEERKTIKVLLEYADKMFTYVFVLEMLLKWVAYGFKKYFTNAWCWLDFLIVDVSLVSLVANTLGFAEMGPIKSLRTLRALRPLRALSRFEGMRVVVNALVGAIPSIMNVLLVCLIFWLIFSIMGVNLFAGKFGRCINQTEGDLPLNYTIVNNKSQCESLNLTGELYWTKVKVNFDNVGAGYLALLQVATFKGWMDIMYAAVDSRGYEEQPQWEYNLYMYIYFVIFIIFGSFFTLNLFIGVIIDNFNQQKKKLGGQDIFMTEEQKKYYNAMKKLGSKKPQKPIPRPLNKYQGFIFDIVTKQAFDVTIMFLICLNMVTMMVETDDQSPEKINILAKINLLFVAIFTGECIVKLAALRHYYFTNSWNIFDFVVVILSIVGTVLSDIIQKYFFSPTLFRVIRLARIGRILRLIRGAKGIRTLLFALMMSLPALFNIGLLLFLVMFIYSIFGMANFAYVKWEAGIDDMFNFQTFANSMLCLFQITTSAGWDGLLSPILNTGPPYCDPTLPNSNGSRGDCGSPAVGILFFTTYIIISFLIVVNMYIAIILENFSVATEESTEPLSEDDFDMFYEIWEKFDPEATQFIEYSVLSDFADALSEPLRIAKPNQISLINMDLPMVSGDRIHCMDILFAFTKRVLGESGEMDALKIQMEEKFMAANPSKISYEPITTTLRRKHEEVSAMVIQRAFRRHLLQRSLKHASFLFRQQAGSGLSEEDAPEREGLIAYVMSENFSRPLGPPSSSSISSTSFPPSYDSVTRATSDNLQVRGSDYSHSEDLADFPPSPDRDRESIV

At Renin, `CC[C@H](C[C@H](O)[C@@H](N)CN1CC(=O)N(c2ccccc2Cl)CC1(C)C)C(=O)N[C@H]1C2CC3CC1C[C@](O)(C3)C2.O=C(O)/C=C/C(=O)O` had a pIC50 of 8.20. Moreover, the inhibition result with Cynomolgus monkey [1] is “Active”. Besides, the inhibition entry with Cynomolgus monkey [2] and in the data set with Cynomolgus monkey [3] was “Dose-dependent effect” throughout. The molecule further registered a concentration at 4 h in data set [4] of 5400 ng/mL. In data set [5], this molecule gave a concentration at 0.5 h of 38100 ng/mL. In addition, the Activity in the data set with Canis familiaris [6] was -1.4%; in the data set with Canis familiaris [7], 5.8%; in the data set on Canis familiaris [8], -1.5%; with Canis familiaris [9] it was -5.4%; in the data set with Oryctolagus cuniculus [10], -1.3%; in the data set on Oryctolagus cuniculus [11], -1.3%. The Activity in the data set with Oryctolagus cuniculus [12] was 3.9%; in the data set filed under Oryctolagus cuniculus [13], -3.2%; in the data set on Heart [14], 1.7%; with Heart [15], 1.7%; with Heart [16] it was -5.8%; in the data set on Rattus norvegicus, “Non-toxic”. Further, the Activity in the data set with Cynomolgus monkey [19] is 0.3%; in the data set with Cynomolgus monkey [20], -7.6%; in the data set on Cynomolgus monkey [21] it was -0.4%. Moreover, the activity at 100 µM at CYP3A4 amounted to 77.9%. Also, the “inhibition (INH)” value in [17] was “Not Active”. In addition, in data set [18], the Ratio IC50 was 0.8.

In general, pIC50 refers to −log10 of the IC50, conventionally taken in molar units.

The record behind these values is ChEMBL document CHEMBL2384910, “Lead optimization of 5-amino-6-(2,2-dimethyl-5-oxo-4-phenylpiperazin-1-yl)-4-hydroxyhexanamides to reduce a cardiac safety issue: discovery of DS-8108b, an orally active renin inhibitor” (Bioorg Med Chem, 2013).
